Source: PubChem (several laboratories)
Rev-RRE block = HIV-1 Rev-RRE binding inhibitors, primary screen, biochemical, FRET, protein-RNA interaction; Rev peptide-RRE RNA binding; inhibition, % at 8 µM; 97,000 tested, 0.79% active;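 active = inhibition above the screen-wide mean plus 3 SD, cut at about 35% in these data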;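 note: 0% = median DMSO wells and 100% = median Neomycin B control wells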
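Test system – labelled RRE RNA duplex and labelled Rev peptide · Reagent – labelled Rev peptide · Doses – one concentration, 8 µM nominal · Incubation – 5 + 15 min at 25 °C · Signal – FRET fluorescence readout · Read-out basis – % inhibition of FRET ratio versus controls · Control set – DMSO wells as 0% and neomycin B wells as 100% inhibition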
Measles CPE = compounds protecting cells from measles virus cytopathic effect, primary screen, measles RdRp inhibitor project, single point, MLSMR library, absorbance; Measles virus-infected cells, CPE protection; protection (pct of control), % at 4 µM; 140,000 tested, 1.5% active; AID 841, 2007; in the data active = protection mostly above about 24%, no sharp cut-off; inactive = mostly below about 26%
PTK2B oligo ant = antagonists of Pyk2 self-association, primary screen, Q293 cells, FERM NanoBiT luminescence, HTS; Protein-tyrosine kinase 2-beta (Homo sapiens), Q14289; hits give low values; z-score (the deposit names both 25 µM and 10 µM); 99,000 tested, 0.83% active;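 active = Z-score of -3 or lower, scaled per plate to the spread of control and sample wells; inactive = z-score above -3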;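 note: negative z-score means lost luminescence so less FERM oligomerization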
Phagocytosis inh = inhibitors of macrophage phagocytosis, primary screen, imaging, J774A.1 cells, IgG beads | J774A.1 macrophage IgG-bead phagocytosis | inhibition, % at 5 µM | 110,000 tested, 0.07% active | AID 1029, 2008;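 active = inhibition above the mean of the plate negative controls plus 5 SD, cut at about 13% in these data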;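 note: phagocytic index as fraction of beads internalized from green versus red external bead signal; plate controls were DMSO negative control for no effect and cytochalasin-D positive control for full effect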
Cav32 inh = Cav3.2 calcium influx blockers – cell-based, Fluo-4 calcium fluorescence, FDSS, MLSMR library, primary screen; B-score at 10 µM; Voltage-dependent T-type calcium channel subunit alpha-1H (Homo sapiens), O95180; Cav3.2-expressing cells; hits give low values; 100,000 tested, 4% active;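 active = single-dose well whose peak fluorescence ratio is a statistical outlier from its plate by either plate-standardised score or position-corrected B-score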
hDAT+cocaine = changed hDAT dopamine uptake under cocaine IC80, either direction, primary screen, cocaine antagonist project, cell-based, LLC-PK1 hDAT, [14C]-dopamine uptake, MLSMR; Sodium-dependent dopamine transporter (Homo sapiens), Q01959; LLC-PK1 hDAT cells, [14C]-dopamine uptake with cocaine IC80; actives deviate in either direction; B-score at 10 µM; 110,000 tested, 1.3% active; AID 449768, 2010;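 active = Z score or B-score, a plate-position-corrected score, falls beyond the plate's 99.7% confidence bounds, in either direction; inactive = both scores lie inside the 99.7% bounds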;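 note: scored against the spread of the other compound wells on the same plate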
Target sequence (Q01959 whole entry, looked up): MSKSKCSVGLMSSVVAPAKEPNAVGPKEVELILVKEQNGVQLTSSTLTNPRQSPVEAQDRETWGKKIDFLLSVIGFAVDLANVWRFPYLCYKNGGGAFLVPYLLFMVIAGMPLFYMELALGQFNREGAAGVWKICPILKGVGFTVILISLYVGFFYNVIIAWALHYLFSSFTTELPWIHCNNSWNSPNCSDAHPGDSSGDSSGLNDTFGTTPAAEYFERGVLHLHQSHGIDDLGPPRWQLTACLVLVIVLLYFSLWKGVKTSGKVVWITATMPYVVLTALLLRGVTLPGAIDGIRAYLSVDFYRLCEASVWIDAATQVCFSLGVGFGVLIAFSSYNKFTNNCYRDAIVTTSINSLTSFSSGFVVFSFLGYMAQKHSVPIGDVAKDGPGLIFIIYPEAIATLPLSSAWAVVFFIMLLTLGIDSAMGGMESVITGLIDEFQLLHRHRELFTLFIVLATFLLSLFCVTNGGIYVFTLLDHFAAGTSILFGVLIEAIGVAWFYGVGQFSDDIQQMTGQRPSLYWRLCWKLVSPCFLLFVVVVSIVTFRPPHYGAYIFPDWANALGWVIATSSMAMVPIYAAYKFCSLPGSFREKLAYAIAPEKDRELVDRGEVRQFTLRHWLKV
* = called active by the depositor; [ ] = another dose, or the depositor's remark. Most compounds without a hit are left out; they make up all but 5.9% or so of the library.

Results for COc1ccc(C)cc1N1C(=N)/C(=C2/Nc3ccccc3S2)C(c2ccccc2)C1=O (stereo not given) ?
Measles CPE: 4; Phagocytosis inh: -1

What do the screens show for `CCO[C@@H]1OC(C(=O)N2CCN(Cc3ccc4c(c3)OCO4)CC2)=C[C@H](c2cn(C(C)=O)c3ccccc23)[C@H]1CCCO`?
Cav32 inh: -1.5; hDAT+cocaine: 2.1*

Results for Cc1scc(C(=O)Nn2cnnc2)c1-c1ccccc1 ?
Rev-RRE block: 4; Measles CPE: 41*; PTK2B oligo ant: 0.14; Phagocytosis inh: -1; Cav32 inh: 0.5; hDAT+cocaine: -0.15

How did O=C(Nc1ccc(F)c(Cl)c1)c1ccc2c(=O)n3c(nc2c1)CCCCC3 do in these assays?
Rev-RRE block: 4; Measles CPE: 5; PTK2B oligo ant: -0.68; Phagocytosis inh: -2; Cav32 inh: -7.7*; hDAT+cocaine: 1

Results for CCCCc1cc(=O)oc2cc(OCC(=O)N(CC)CC)ccc12 ?
Rev-RRE block: 2; Measles CPE: 1; PTK2B oligo ant: -0.44; Cav32 inh: 0.75; hDAT+cocaine: 0.047

Results for Cc1cc(C)cc(OCC(=O)Nc2cccc(C(=O)O)c2)c1 ?
Rev-RRE block: 7; Measles CPE: 89*; PTK2B oligo ant: 0.11; Phagocytosis inh: -1; Cav32 inh: 0.51; hDAT+cocaine: 0.46

What do the screens show for `Cc1ccc2nc(N/N=C\c3ccc([N+](=O)[O-])o3)nc(-c3ccccc3)c2c1`?
Rev-RRE block: 58*; Measles CPE: 12; PTK2B oligo ant: -4*; Phagocytosis inh: 0

How did CN1C(=O)CSc2ccc(NC(=O)Nc3ccccn3)cc21 do in these assays?
Rev-RRE block: 11; Measles CPE: 16; PTK2B oligo ant: -2.4; Phagocytosis inh: -1; Cav32 inh: 0.78; hDAT+cocaine: 0.44

What do the screens show for `COc1ccc(NC2=Nc3cccc4cccc2c34)cc1`?
Measles CPE: 4; Phagocytosis inh: -7

What do the screens show for `CCOc1ccc(CNC(=O)c2cc3oc4ccccc4c3n2C)cc1`?
Rev-RRE block: 11; Measles CPE: 89*; PTK2B oligo ant: 0.43; Cav32 inh: 0.46; hDAT+cocaine: -0.66

Results for Cc1ccc(C2CC(c3ccc(NS(C)(=O)=O)cc3)=NN2C(=O)c2ccco2)cc1 (stereo not given) ?
Measles CPE: 3; Phagocytosis inh: -5

What do the screens show for `N#Cc1nc(COc2ccc(Cl)cc2)oc1NCc1ccc2c(c1)OCO2`?
Rev-RRE block: 16; Measles CPE: 21; PTK2B oligo ant: -1.3; Phagocytosis inh: 4; Cav32 inh: -0.12; hDAT+cocaine: 0.63

Results for N#C/C(=C\c1ccc(N2CCOCC2)cc1)c1ccccc1 ?
Measles CPE: 8; Phagocytosis inh: 0

What do the screens show for `C=CCn1cc(C(=O)NCc2ccco2)c(=O)c2cc(S(=O)(=O)N3CCCCCC3)ccc21`?
Rev-RRE block: 4; Measles CPE: 5; PTK2B oligo ant: -1.5; Phagocytosis inh: -2; Cav32 inh: -4.9*; hDAT+cocaine: 3.3*

What do the screens show for `CCOC(=O)Cn1cc(C=O)c2ccccc21`?
Rev-RRE block: 8; Measles CPE: 8; PTK2B oligo ant: -0.56; Phagocytosis inh: 1; Cav32 inh: 1.1; hDAT+cocaine: -10*

How did O=C(Nc1ccccc1)c1ccc(S(=O)(=O)N2CCOCC2)cc1 do in these assays?
Rev-RRE block: -2; Measles CPE: 14; PTK2B oligo ant: -0.01; Phagocytosis inh: 2; Cav32 inh: 0.51; hDAT+cocaine: 0.027

How did c1ccc(CSc2nnc(-c3ccco3)n2Cc2ccco2)cc1 do in these assays?
Rev-RRE block: 5; Measles CPE: 21; PTK2B oligo ant: -0.02; Phagocytosis inh: 2; Cav32 inh: -2.3; hDAT+cocaine: -0.17
